≈ marks a conversion by molar mass, not a printed value.
Key:
[1] = test system: CAKI-1 (Homo sapiens); test: In vitro cytotoxicity was evaluated against renal CAKI-1 cells; […]
[2] = test system: SK-MEL-28; test: In vitro cytotoxicity was evaluated against melanoma SK-MEL-28 cells; […]; assay type: functional, cell-based; conditions: Homo sapiens
How it was run: (§1)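 Cells dispersed with trypsin/EDTA, suspended at 5 × 10⁴/mL and seeded in 96-well plates. Compounds dissolved in 100% DMSO, diluted in complete medium and added in 100-µL samples, eight replicate wells per concentration. Controls were mock, vehicle (DMSO in medium) and doxorubicin 200 µM. Incubation 72 h, read by XTT or neutral red uptake, IC₅₀ calculated in µM.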

[3] = test system: DLD-1 (Homo sapiens); test: In vitro cytotoxicity was evaluated against colon DLD-1 cells
[4] = test system: SNB-7; test: In vitro cytotoxicity was evaluated againstCNS SNB-7 cells; assay type: functional, cell-based; conditions: Homo sapiens
How it was run: as §1

[5] = test system: NCI-H23; test: In vitro cytotoxicity was evaluated against lung NCI-H23 cells; assay type: functional, cell-based; conditions: Homo sapiens
How it was run: as §1

[6] = test system: P388; test: Antitumor activity was measured by % increase in life span (ILS) of CD2F1 mice implanted with P388 murine leukemia cell at a dose of 25 mg/kg; assay type: functional, Mus sp.; conditions: Mus musculus
[7] = test system: SNB-7; test: In vitro cytotoxicity was evaluated againstCNS SNB-7 cells; 3 x 10E1; assay type: functional, cell-based; conditions: Homo sapiens
How it was run: as §1

[8] = test system: P388; test: Antitumor activity against intraperitoneally implanted P388 murine leukemia in CD2F1 mice with 10E6 at 25 mg/kg on day 1, expressed tumor-free surv/total;0/5; assay type: functional, Mus sp.; conditions: route intraperitoneal
[9] = test system: Mus sp.; test: Antitumor activity against subcutaneously implanted M5076 murine sarcoma in B6C3F1 mice (5x10E6) at 12.5 mg/kg on day 10 to 14, expressed tumor-free surv/total; 0/5; assay type: functional; conditions: route subcutaneous
How it was run: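 B6C3F1 mice got 5 × 10⁶ M5076 sarcoma cells sc (implant day = day 0). Drug was given ip at 12.5 mg/kg/dose on days 10-14, 5 mice per group. Tumor-free survivors/total were recorded. T-C was the difference in median time after staging for tumors to double in mass twice, treated versus control.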

[10] = test system: SK-MEL-28 (Homo sapiens); test: In vitro cytotoxicity was evaluated against melanoma SK-MEL-28 cells; 1 x 10e1; 1 x 10E1
[11] = test system: P388; test: Antitumor activity measured by % increase in life span (ILS) of CD2F1 mice implanted with murine leukemia cells expressed as net log cell kill; assay type: functional, Mus sp.
[12] = test system: DLD-1 (Homo sapiens); test: In vitro cytotoxicity was evaluated against colon DLD-1 cells; 2 x 10E1
[13] = test system: CAKI-1 (Homo sapiens); test: In vitro cytotoxicity was evaluated against renal CAKI-1 cells; 2 x 10E1
[14] = species on record: Mus sp.; test: Difference in the median of times poststaging for tumors of the treated (T) groups to double in mass twice compared to the median of the control (C) group; assay type: functional
How it was run: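 M5076 sarcoma, 5 × 10⁶ cells implanted sc in B6C3F₁ mice (implantation = day 0). Compound given ip on days 10-14 at optimal dosage (≤LD10). T-C is the difference in median time after staging for treated versus control tumors to double in mass twice, in days.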

[15] = test system: SK-MEL-28 (Homo sapiens); test: In vitro cytotoxicity was evaluated against melanoma SK-MEL-28 cells; 3 x 10E1
[16] = test system: CAKI-1 (Homo sapiens); test: In vitro cytotoxicity was evaluated against renal CAKI-1 cells
[17] = test system: DLD-1; test: In vitro cytotoxicity was evaluated against colon DLD-1 cells; 4 x 10E1; assay type: functional, cell-based; conditions: Homo sapiens
How it was run: as §1

[18] = test system: DLD-1 (Homo sapiens); test: In vitro cytotoxicity was evaluated against colon DLD-1 cells; 1 x 10E1
[19] = test system: CAKI-1 (Homo sapiens); test: In vitro cytotoxicity was evaluated against renal CAKI-1 cells; 3 x 10E1
[20] = test system: NCI-H23; test: In vitro cytotoxicity was evaluated against lung NCI-H23 cells; 1 x 10E1; assay type: functional, cell-based; conditions: Homo sapiens
How it was run: as §1

[21] = test system: SK-MEL-28 (Homo sapiens); test: In vitro cytotoxicity was evaluated against melanoma SK-MEL-28 cells; 2 x 10E1
[22] = test system: DLD-1 (Homo sapiens); test: In vitro cytotoxicity was evaluated against colon DLD-1 cells; 3 x 10E1
[23] = test system: NCI-H23; test: In vitro cytotoxicity was evaluated against lung NCI-H23 cells; 3 x 10E1; assay type: functional, cell-based; conditions: Homo sapiens
How it was run: as §1

[24] = test system: SK-MEL-28 (Homo sapiens); test: In vitro cytotoxicity was evaluated against melanoma SK-MEL-28 cells
[25] = test system: CAKI-1; test: In vitro cytotoxicity was evaluated against renal CAKI-1 cells; 3 x 10E1; assay type: functional, cell-based; conditions: Homo sapiens
How it was run: as §1

[26] = test system: DLD-1; test: In vitro cytotoxicity was evaluated against colon DLD-1 cells; 2 x 10E1; assay type: functional, cell-based; conditions: Homo sapiens
How it was run: as §1

[27] = test system: SK-MEL-28; test: In vitro cytotoxicity was evaluated against melanoma SK-MEL-28 cells; 1 x 10E1; assay type: functional, cell-based; conditions: Homo sapiens
How it was run: as §1

[28] = test system: SNB-7; test: In vitro cytotoxicity was evaluated againstCNS SNB-7 cells; 1 x 10E1; assay type: functional, cell-based; conditions: Homo sapiens
How it was run: as §1

**Q.** What does the source list for O=NN(CCCl)C(=O)OCc1ccccc1[N+](=O)[O-]?
**A.** IC50 [1]: 40 mg/L (≈ 139 µM); IC50 [2]: 40 mg/L (≈ 139 µM); IC50 [3]: 6 mg/L; IC50 [4]: 1 mg/L (≈ 3.48 µM); IC50 [5]: 3 mg/L (≈ 10.4 µM)

**Q.** With CC(=O)Oc1ccc(COC(=O)N(CCCl)N=O)cc1 as the compound, how does the ILS at 25 mg/kg [6] read?
**A.** 4%

**Q.** And the IC50 [7]?
**A.** 30 mg/L (≈ 99.8 µM)

**Q.** What about the Survivial / total [8] of the same compound?
**A.** 0

**Q.** What about the Survivial / total [9] of the same compound?
**A.** 0

**Q.** And the IC50 [10]?
**A.** 10 mg/L (≈ 33.3 µM)

**Q.** What about the IC50 [5] of the same compound?
**A.** 6 mg/L (≈ 20 µM)

**Q.** What about the “Net log cell kill” value [11] of the same compound?
**A.** -0.3

**Q.** What about the IC50 [12] of the same compound?
**A.** 20 mg/L (≈ 66.5 µM)

**Q.** And the IC50 [13]?
**A.** 20 mg/L (≈ 66.5 µM)

**Q.** What about the T-C [14] of the same compound?
**A.** 3

**Q.** How did the IC50 [15] turn out when O=NN(CCCl)C(=O)Oc1cncnc1 was run?
**A.** 30 mg/L (≈ 130 µM)

**Q.** And the IC50 [16]?
**A.** 6 mg/L

**Q.** What about the IC50 [17] of the same compound?
**A.** 40 mg/L (≈ 173 µM)

**Q.** What about the IC50 [4] of the same compound?
**A.** 6 mg/L (≈ 26 µM)

**Q.** And the IC50 [5]?
**A.** 2 mg/L (≈ 8.67 µM)

**Q.** Which results are given for CC(=O)Oc1ccccc1COC(=O)N(CCCl)N=O?
**A.** IC50 [18]: 10 mg/L (≈ 33.3 µM); IC50 [19]: 30 mg/L (≈ 99.8 µM); IC50 [20]: 10 mg/L; IC50 [4]: 6 mg/L (≈ 20 µM); IC50 [21]: 20 mg/L (≈ 66.5 µM)

**Q.** Which IC50 [15] does the source give for O=NN(CCCl)C(=O)Oc1cccnc1 here?
**A.** > 30 mg/L

**Q.** And the IC50 [7]?
**A.** > 30 mg/L

**Q.** What about the IC50 [22] of the same compound?
**A.** > 30 mg/L

**Q.** What about the IC50 [19] of the same compound?
**A.** > 30 mg/L

**Q.** What about the IC50 [23] of the same compound?
**A.** > 30 mg/L

**Q.** Which results are given for O=NN(CCCl)C(=O)OCc1ccc([N+](=O)[O-])cc1?
**A.** IC50 [16]: 3 mg/L; IC50 [3]: 5 mg/L; IC50 [4]: 1 mg/L (≈ 3.48 µM); IC50 [5]: 1 mg/L (≈ 3.48 µM); IC50 [24]: 1 mg/L

**Q.** Which results are given for CC(=O)OCC1OC(OC(=O)N(CCCl)N=O)C(OC(C)=O)C(OC(C)=O)C1OC(C)=O (stereo not given)?
**A.** IC50 [25]: > 30 mg/L; IC50 [26]: 20 mg/L (≈ 41.4 µM); IC50 [27]: 10 mg/L (≈ 20.7 µM); IC50 [5]: 3 mg/L (≈ 6.21 µM); IC50 [28]: 10 mg/L

**Q.** Which IC50 [16] does the source give for Nc1ccn([C@@H]2O[C@H](CO)[C@@H](O)[C@@H]2O)c(=O)n1 [CYTARABINE] here?
**A.** > 5 µM

**Q.** What about the IC50 [3] of the same compound?
**A.** > 5 µM

**Q.** And the IC50 ([20]; read-out: IC50)?
**A.** 1 µM

**Q.** And the IC50 ([28]; read-out: IC50)?
**A.** 1 µM

**Q.** And the IC50 [24]?
**A.** 1 µM

From ChEMBL document CHEMBL1133006, “Synthesis and evaluation of several new (2-chloroethyl)nitrosocarbamates as potential anticancer agents” (J Med Chem, 2000)
